ChEMBL document CHEMBL1124216, “A novel class of potential central nervous system agents. 3-Phenyl-2-(1-piperazinyl)-5H-1-benzazepines” (1988)

Experiments:
Assay type in all cases: functional
[1] = tested on: Mus musculus; experiment: Antimaximal electroshock seizure (MES) activity in mice after peroral administration of 100 mg/kg of compound; 3/5; settings: route oral
[2] = tested on: Mus musculus; experiment: Antipentylene tetrazole activity was determined in mice when administered perorally; settings: po
Procedure, shortened: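 Groups of five male Std-ddY mice received compound orally in 0.5% tragacanth, then pentylenetetrazole 175 mg/kg ip. Blockade of the tonic extensor component scored as anticonvulsant. ED50 was the dose protecting 50% of animals (Litchfield-Wilcoxon).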

[3] = tested on: Mus musculus; experiment: Antimaximal electroshock seizure activity was determined in mice when administered perorally; settings: po
[4] = tested on: Mus musculus; experiment: Antiexploratory activity (EXPL) of mice determined by an antimex activity meter, 100 mg/kg of dose was administered perorally; No inhibition; settings: route oral
[5] = tested on: Mus musculus; experiment: Antitremorine activity(TRM) of mice after peroral administration of 100 mg/kg of compound; No inhibition; settings: route oral
[6] = tested on: Mus musculus; experiment: Antireserpine activity (RES) of mice after peroral administration of 100 mg/kg of compound; No inhibition; settings: route oral
[7] = tested on: Mus musculus; experiment: Antimaximal electroshock seizure (MES) activity in mice after peroral administration of 10 mg/kg of compound; 0/5; settings: route oral
[8] = tested on: Mus musculus; experiment: Antimaximal electroshock seizure (MES) activity in mice after peroral administration of 100 mg/kg of compound; 4/5; settings: route oral
[9] = tested on: Mus musculus; experiment: Antitremorine activity(TRM) of mice after peroral administration of 100 mg/kg of compound; Moderate inhibition (51-71%); settings: route oral
[10] = tested on: Mus musculus; experiment: Antimaximal electroshock seizure (MES) activity in mice after peroral administration of 100 mg/kg of compound; 0/5; settings: route oral
[11] = tested on: Mus musculus; experiment: Antiexploratory activity (EXPL) of mice determined by an antimex activity meter, 100 mg/kg of dose was administered perorally; Moderate inhibition (51-71%); settings: route oral
[12] = tested on: Mus musculus; experiment: Antireserpine activity (RES) of mice after peroral administration of 100 mg/kg of compound; Slight inhibition (31-50%); settings: route oral
[13] = tested on: Canis familiaris; experiment: Inhibition of apomorphine induced emesis in dogs at 1 mg/kg of dose.; settings: Canis lupus familiaris
Procedure, shortened: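 Beagle dogs (10-15 kg), groups of three, given compound po in a gelatin capsule; 2 h later apomorphine hydrochloride 0.3 mg/kg sc. Vomiting counted for 1 h; mean inhibition as percent of control. ED50 is the dose giving 50% inhibition of emesis, by Litchfield-Wilcoxon.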

[14] = tested on: Mus musculus; experiment: 3,4 -Dihydroxy phenylacetic acid (DOPAC) levels in mouse brain at 10 mg/kg dose.
Procedure, shortened: (§1)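 Male Std-ddY mice, 20-25 g, dosed orally with compound in 0.5% aqueous tragacanth. DOPAC was measured fluorometrically after purification by column chromatography on Sephadex G-10 and QAE-Sephadex. Brains from five mice per compound were pooled for each determination.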

[15] = tested on: Mus musculus; experiment: 3,4 -Dihydroxy phenylacetic acid (DOPAC) levels in mouse brain at 50 mg/kg dose.; procedure, shortened: as §1
[16] = tested on: Mus musculus; experiment: The homovanillic acid (HVA) levels in mouse brain at 10 mg/kg of dose.
Procedure, shortened: (§2)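 Mice dosed orally in 0.5% aqueous tragacanth; brains of five mice per compound pooled. Homovanillic acid measured in brain extracts and reported as brain level.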

[17] = tested on: Mus musculus; experiment: The homovanillic acid (HVA) levels in mouse brain at 50 mg/kg of dose.; procedure, shortened: as §2
[18] = tested on: Mus musculus; experiment: Exploratory activity of mice determined by an antimex activity meter, 10 mg/kg of dose was administered perorally; settings: route oral
[19] = tested on: Mus musculus; experiment: Exploratory activity of mice determined by an antimex activity meter, 50 mg/kg of dose was administered perorally; settings: Mus musculus, po
Procedure, shortened: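 Male Std-ddY mice (20-25 g), five per dose; compound in 0.5% aqueous tragacanth given orally. Two hours later each mouse placed in an Animex activity meter cage and locomotor activity counted for 3 min. Mean suppression expressed as percent inhibition of control; ED50 by Litchfield-Wilcoxon.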

[20] = tested on: Mus musculus; experiment: Antiexploratory activity (EXPL) of mice determined by an antimex activity meter, 50 mg/kg of dose was administered perorally; Moderate inhibition (51-71%); settings: route oral
[21] = tested on: Mus musculus; experiment: Antiexploratory activity (EXPL) of mice determined by an antimex activity meter, 10 mg/kg of dose was administered perorally; No inhibition; settings: route oral
[22] = tested on: Mus musculus; experiment: Antimaximal electroshock seizure (MES) activity in mice after peroral administration of 100 mg/kg of compound; 5/5; settings: route oral
[23] = tested on: Mus musculus; experiment: Antitremorine activity(TRM) of mice after peroral administration of 100 mg/kg of compound; Slight inhibition (31-50%); settings: route oral
[24] = tested on: Mus musculus; experiment: Antiexploratory activity (EXPL) of mice determined by an antimex activity meter, 100 mg/kg of dose was administered perorally; Slight inhibition (31-50%); settings: route oral
[25] = tested on: Mus musculus; experiment: Antiexploratory activity (EXPL) of mice determined by an antimex activity meter,100 mg/kg of dose was administered perorally; No inhibition
[26] = tested on: Mus musculus; experiment: Antireserpine activity (RES) of mice after peroral administration of 50 mg/kg of compound; No inhibition; settings: route oral
[27] = tested on: Mus musculus; experiment: Antiexploratory activity (EXPL) of mice determined by an antimex activity meter, 50 mg/kg of dose was administered perorally; No inhibition; settings: route oral
[28] = tested on: Mus musculus; experiment: Antitremorine activity(TRM) of mice after peroral administration of 100 mg/kg of compound; settings: route oral

## CCN1CCN(C2=Nc3ccc(Br)cc3CC=C2c2ccccc2)CC1.Cl.Cl
[1]
  Activity: 3
[2]
  ED50: 17.2 mg/kg
[3]
  ED50: 30.7 mg/kg
[4]
  inhibition in vivo at 100 mg/kg: < 30%
[5]
  inhibition in vivo at 100 mg/kg: < 30%
[6]
  inhibition in vivo at 100 mg/kg: < 30%

## Cl.Cl.OCCN1CCN(C2=Nc3ccc(Cl)cc3CC=C2c2ccccc2)CC1
[7]
  Activity: 0
[2]
  ED50: 26.5 mg/kg
[8]
  Activity: 4
[3]
  ED50: 49.5 mg/kg
[4]
  inhibition in vivo at 100 mg/kg: < 30%
[9]
  inhibition in vivo at 100 mg/kg: 51%
[6]
  inhibition in vivo at 100 mg/kg: < 30%

## CN1CCN(C2=Nc3ccccc3CC=C2c2ccccc2)CC1.Cl.Cl
[10]
  Activity: 0
[3]
  ED50: > 100 mg/kg
[11]
  inhibition in vivo at 100 mg/kg: 51%
[12]
  inhibition in vivo at 100 mg/kg: 31%
[5]
  inhibition in vivo at 100 mg/kg: < 30%

## Cl.Cl.OCCN1CCN(C2=Nc3ccccc3CC=C2c2ccc(F)cc2)CC1
[13]
  inhibition in vivo at 1 mg/kg: 100%
[14]
  Control: 262%
[15]
  Control: 369%
[16]
  Control: 243%
[17]
  Control: 349%
[18]
  inhibition in vivo at 10 mg/kg: 19.6%
[19]
  inhibition in vivo at 50 mg/kg: 68.4%
[20]
  inhibition in vivo at 50 mg/kg: 51%
[21]
  inhibition in vivo at 10 mg/kg: < 30%

## CCc1ccc2c(c1)CC=C(c1ccccc1)C(N1CCN(C)CC1)=N2.Cl.Cl
[7]
  Activity: 0
[22]
  Activity: 5
[9]
  inhibition in vivo at 100 mg/kg: 51%
[6]
  inhibition in vivo at 100 mg/kg: < 30%

## CN1CCN(C2=Nc3ccccc3CC=C2c2ccc(Cl)cc2)CC1.Cl.Cl
[10]
  Activity: 0
[23]
  inhibition in vivo at 100 mg/kg: 31%
[24]
  inhibition in vivo at 100 mg/kg: 31%
[6]
  inhibition in vivo at 100 mg/kg: < 30%

## CCN1CCN(C2=Nc3ccccc3CC=C2c2ccc(Cl)cc2)CC1.Cl.Cl
[10]
  Activity: 0
[11]
  inhibition in vivo at 100 mg/kg: 51%
[5]
  inhibition in vivo at 100 mg/kg: < 30%
[6]
  inhibition in vivo at 100 mg/kg: < 30%

## Cc1ccc2c(c1)CC=C(c1ccccc1)C(N1CCN(C)CC1)=N2.Cl.Cl
[1]
  Activity: 3
[2]
  ED50: 50.9 mg/kg
[3]
  ED50: 86.1 mg/kg
[4]
  inhibition in vivo at 100 mg/kg: < 30%
[5]
  inhibition in vivo at 100 mg/kg: < 30%
[6]
  inhibition in vivo at 100 mg/kg: < 30%

## CN1CCN(C2=Nc3cc(Cl)ccc3CC=C2c2ccc(Cl)cc2)CC1.Cl.Cl
[10]
  Activity: 0
[11]
  inhibition in vivo at 100 mg/kg: 51%
[5]
  inhibition in vivo at 100 mg/kg: < 30%
[6]
  inhibition in vivo at 100 mg/kg: < 30%

## Cl.OC1(c2ccc(Cl)cc2)CCN(C2=Nc3ccc(Br)cc3CC=C2c2ccccc2)CC1
[10]
  Activity: 0
[25]
  Inhibition: <30%
[5]
  inhibition in vivo at 100 mg/kg: < 30%
[6]
  inhibition in vivo at 100 mg/kg: < 30%

## CCc1ccc2c(c1)CC=C(c1ccccc1)C(N1CCN(CC)CC1)=N2.Cl.Cl
[7]
  Activity: 0
[22]
  Activity: 5
[9]
  inhibition in vivo at 100 mg/kg: 51%
[24]
  inhibition in vivo at 100 mg/kg: 31%
[6]
  inhibition in vivo at 100 mg/kg: < 30%

## OCCN1CCN(C2=Nc3ccccc3CC=C2c2ccc(C(F)(F)F)cc2)CC1
[26]
  inhibition in vivo at 50 mg/kg: < 30%
[27]
  inhibition in vivo at 50 mg/kg: < 30%

## Cl.Cl.OCCN1CCN(C2=Nc3ccccc3CC=C2c2ccccc2Cl)CC1
[10]
  Activity: 0
[11]
  inhibition in vivo at 100 mg/kg: 51%
[23]
  inhibition in vivo at 100 mg/kg: 31%
[6]
  inhibition in vivo at 100 mg/kg: < 30%

## C1=C(c2ccccc2)C(N2CCCCC2)=Nc2ccccc2C1.Cl.Cl
[10]
  Activity: 0
[5]
  inhibition in vivo at 100 mg/kg: < 30%
[24]
  inhibition in vivo at 100 mg/kg: 31%
[6]
  inhibition in vivo at 100 mg/kg: < 30%

## CN1CCN(C2=Nc3ccc(Br)cc3CC=C2c2ccccc2)CC1.Cl.Cl
[2]
  ED50: 8.3 mg/kg
[22]
  Activity: 5
[3]
  ED50: 31.2 mg/kg
[4]
  inhibition in vivo at 100 mg/kg: < 30%
[28]
  inhibition in vivo at 100 mg/kg: > 71%
[6]
  inhibition in vivo at 100 mg/kg: < 30%

## CCN1CCN(C2=Nc3ccc(F)cc3CC=C2c2ccccc2)CC1.Cl.Cl
[10]
  Activity: 0
[2]
  ED50: > 100 mg/kg
[3]
  ED50: > 500 mg/kg
[11]
  inhibition in vivo at 100 mg/kg: 51%
[5]
  inhibition in vivo at 100 mg/kg: < 30%
[6]
  inhibition in vivo at 100 mg/kg: < 30%

## CCN1CCN(C2=Nc3ccccc3CC=C2c2ccc(C(F)(F)F)cc2)CC1
[26]
  inhibition in vivo at 50 mg/kg: < 30%
[27]
  inhibition in vivo at 50 mg/kg: < 30%
